The list is not random: actives were taken first. Their share in the collection is about 1.5%.
CCR6 antagonist – CCR6 receptor antagonists, primary screen, cell-based, CHO-K1, luminescence, beta-arrestin, uHTS | hit rate 0.49% among 340,000 | CHO-K1 CCR6 PathHunter beta-arrestin, CCL20-stimulated | inhibition, % at 20 µM | C-C chemokine receptor type 6 (Homo sapiens), P51684 | AID 493098, 2011;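 active = compounds whose inhibition of the agonist-driven luminescence signal at 20 µM reaches about 50%, limit read from the data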;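 also: cells stimulated with CCL20 at 14 nM final; plate controls were DMSO with CCL20 for no effect and DMSO without agonist for full effect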
Target sequence (P51684 whole entry, looked up): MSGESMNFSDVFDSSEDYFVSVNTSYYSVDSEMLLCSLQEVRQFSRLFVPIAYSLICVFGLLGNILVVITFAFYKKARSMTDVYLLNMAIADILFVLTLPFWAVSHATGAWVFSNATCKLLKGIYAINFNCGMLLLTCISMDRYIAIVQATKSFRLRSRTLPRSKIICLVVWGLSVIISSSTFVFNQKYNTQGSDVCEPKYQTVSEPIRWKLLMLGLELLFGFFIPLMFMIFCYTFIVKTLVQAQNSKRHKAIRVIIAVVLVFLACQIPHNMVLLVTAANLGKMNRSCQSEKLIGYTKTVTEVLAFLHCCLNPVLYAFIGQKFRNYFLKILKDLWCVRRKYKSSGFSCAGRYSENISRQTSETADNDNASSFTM
EBI2 antag – EBI2 receptor antagonists, beta-arrestin recruitment, primary screen, cell-based, luminescence, 7a,25-OHC stimulation, uHTS; G-protein coupled receptor 183 (Homo sapiens), P32249; 7a,25-OHC stimulated; inhibition, % at 5 µM; hit rate 0.81% among 360,000; AID 651636, 2012; in the data active = inhibition above about 38%;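 also: enzyme fragment complementation signal reports receptor beta-arrestin coupling in cells; 0% = agonist plus DMSO wells and 100% = wells without agonist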
CXCR6 inh – CXCR6 receptor inhibitors, primary screen, cell-based, beta-arrestin, luminescence, CHO-K1 PathHunter, 1536-well; C-X-C chemokine receptor type 6 (Homo sapiens), O00574; inhibition, % at 20 µM; hit rate 0.36% among 360,000; AID 602244, 2012; in the data active = inhibition above about 34%, passing the limit was not always enough;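 also: antagonist mode with CXCL16 agonist at 10 nM final; 0% = 10 nM CXCL16 with DMSO and 100% = unstimulated wells without agonist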
APJ antagonist – antagonists of human apelin receptor APJ, primary screen, CHO-K1 cells, beta-arrestin complementation, luminescence. P35414. inhibition, % at 20 µM. hit rate 0.32% among 330,000;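 active = inhibition above about 40% at 20 µM, limit read from the data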;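 also: cells challenged with 10 nM apelin-13 agonist together with compound; plate controls were apelin-13 plus DMSO wells for no effect and DMSO wells lacking apelin-13 for full effect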
APJ agonist – agonists of human apelin receptor APJ, primary screen, CHO-K1 cells, PathHunter beta-arrestin, luminescence | P35414 | 0% DMSO wells, 100% apelin | activation, % at 20 µM | hit rate 0.11% among 330,000;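 active = activation more than six SD over the plate average, tested at 20 µM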;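 also: 0% = DMSO alone and 100% = apelin-13 at 10 nM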
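Test system: CHO-K1 APJ beta-arrestin complementation cell line | Compound: Single test compound dose, 20 µM final, 1% DMSO | Incubation: Compound 90 min 25 °C, reagent 1 h | Measured by: beta-gal luminescence | Read-out basis: APJ–arrestin association signal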
Numbers without * were called inactive.

What do the screens show for `O=C(NCc1ccc(F)cc1F)[C@@H]1CCCN1C(=O)[C@@H]1CCCN1C(=O)c1ccc(Cl)cc1`?
EBI2 antag: -6; CXCR6 inh: -1

Results for Nc1c(Cl)ncnc1N/N=C/c1ccccn1 ?
CCR6 antagonist: 50*

What do the screens show for `C=CCn1c(C(C)n2c(-c3cnccn3)nc3ccccc32)nc2ccccc21` (stereo not drawn)?
EBI2 antag: 6

What do the screens show for `O=C(c1ccc(C(F)(F)F)cc1)N1CCN(S(=O)(=O)c2ccc3c(c2)OCCCO3)CC1`?
CCR6 antagonist: 12; EBI2 antag: 51*; CXCR6 inh: -6; APJ antagonist: -3; APJ agonist: -1

What do the screens show for `COc1cc(/C=C2\SC(=S)N(NS(=O)(=O)c3ccc(C)cc3)C2=O)ccc1O`?
CCR6 antagonist: 50; EBI2 antag: 13; CXCR6 inh: 37*; APJ antagonist: 36; APJ agonist: -7

What do the screens show for `O=c1[nH]c2ccccc2nc1-c1nnnn1Cc1ccccc1`?
EBI2 antag: 2; CXCR6 inh: -9

Results for Cc1nc(NC(=O)CSc2nnnn2Cc2ccccc2)sc1C ?
CCR6 antagonist: 86*; EBI2 antag: 4; CXCR6 inh: -11; APJ antagonist: -4; APJ agonist: -1

Results for O=C1CC(=O)OC(c2ccc([N+](=O)[O-])cc2)O1 ?
EBI2 antag: 13; CXCR6 inh: 50*

Results for Cc1ccc(-n2c(Cl)c(Cl)nc(Cl)c2=O)cc1 ?
CCR6 antagonist: 82*; EBI2 antag: 52*; CXCR6 inh: 61*

Results for COC(=O)[C@@]12C[C@@H](CC(=O)NCc3cccc(C(F)(F)F)c3)C(=O)N(CCc3ccc(OC)c(OC)c3)C1=CCC(C)(C)C2 ?
EBI2 antag: -8

What do the screens show for `N#CCCN(C(=S)NC(=O)c1cccs1)c1ccccc1F`?
CCR6 antagonist: 1; EBI2 antag: -8; CXCR6 inh: -14; APJ antagonist: 3; APJ agonist: -6

Results for COc1ccc(/C=N/NC(=O)c2cccc(NC(C)=O)c2)c(C(=O)O)c1OC ?
CCR6 antagonist: 2; EBI2 antag: -2; CXCR6 inh: 2; APJ antagonist: 7; APJ agonist: -2

What do the screens show for `CCn1c(SCC(=O)NNC(=O)c2ccc(C)cc2)nnc1-c1ccncc1`?
CCR6 antagonist: -10; EBI2 antag: -2; CXCR6 inh: -5; APJ antagonist: -30; APJ agonist: -4

How did CCOC(=O)[C@]12CCCC=C1N(Cc1ccccc1)C(=O)[C@H](CC(=O)NCCc1ccccc1OC)C2 do in these assays?
EBI2 antag: -3

What do the screens show for `CC(C)CCSc1cc(NCCO)c([N+](=O)[O-])c2nonc12`?
CCR6 antagonist: 23; EBI2 antag: 14; CXCR6 inh: 15; APJ antagonist: 14; APJ agonist: 0

Results for O=C(Cn1cc(C(F)(F)F)ccc1=O)NCC1CCCO1 (stereo not drawn) ?
CCR6 antagonist: 12; EBI2 antag: 0; CXCR6 inh: -5; APJ antagonist: 5; APJ agonist: 0

What do the screens show for `COCC(=O)N(C)C[C@@H]1Oc2ncc(Br)cc2C(=O)N([C@@H](C)CO)C[C@H]1C`?
EBI2 antag: -1; CXCR6 inh: 1

What do the screens show for `CCOc1cc(/C=N/Nc2cc(C)nc(-n3nc(C)cc3C)n2)ccc1O`?
CCR6 antagonist: 116*; EBI2 antag: 97*; CXCR6 inh: 110*; APJ antagonist: 106*; APJ agonist: -16

Bioassay records as filed in PubChem.
